Assay results as given in ChEMBL document CHEMBL1126550, “Nanomolar-affinity, non-peptide oxytocin receptor antagonists” (J Med Chem, 1993).

Key:
[1] = molecular target: T1, Oxytocin receptor (Rattus norvegicus, UniProt P70536); assay: Inhibition of radioligand [3H]oxytocin binding at the oxytocin (OT) receptor in rat uterine tissue
T1 sequence (P70536 whole entry): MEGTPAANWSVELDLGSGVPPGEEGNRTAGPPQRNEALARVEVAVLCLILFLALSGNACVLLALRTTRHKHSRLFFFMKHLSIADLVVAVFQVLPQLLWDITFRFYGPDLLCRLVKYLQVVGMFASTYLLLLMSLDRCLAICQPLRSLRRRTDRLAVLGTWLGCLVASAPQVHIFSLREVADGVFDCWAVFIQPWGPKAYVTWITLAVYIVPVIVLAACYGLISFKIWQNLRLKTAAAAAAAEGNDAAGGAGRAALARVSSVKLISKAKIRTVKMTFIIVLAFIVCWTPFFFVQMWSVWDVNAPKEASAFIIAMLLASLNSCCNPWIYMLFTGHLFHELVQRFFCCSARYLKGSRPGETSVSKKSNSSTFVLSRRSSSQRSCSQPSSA
How it was run: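 Uteri taken from rats given diethylstilbestrol dipropionate (0.3 mg/kg ip, 18–24 h before), crude membranes. 1 nM [3H]OT (30–60 Ci/mmol), equilibrium 60 min at 22 °C in 50 mM Tris-HCl, 5 mM MgCl2, 0.1% BSA, pH 7.4. Nonspecific binding with 1 mM unlabeled OT. Filtered on glass fiber. Initial single-concentration screen, then IC50 from seven concentrations by linear regression.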

[2] = molecular target: Vasopressin V1 receptor (Rattus norvegicus, UniProt P48974+P30560); assay: Inhibition of radioligand [3H]AVP binding to the vasopressin V1 receptor in rat liver tissue
How it was run: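 Crude membranes from male rat liver (V1 sites) competed with 1 nM [3H]AVP (80–90 Ci/mmol). Equilibrium 30 min, 30 °C, buffer 100 mM Tris-HCl, 5 mM MgCl2, 0.1% BSA, 50 μM PMSF, 50 μg/mL bacitracin, pH 8.0. 10 μM unlabeled AVP for nonspecific binding. Filtration through glass-fiber filters. IC50 from linear regression over seven concentrations.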

[3] = molecular target: Vasopressin V2 receptor (Rattus norvegicus, UniProt Q00788); assay: Inhibition of radioligand [3H]-AVP binding to the vasopressin V2 receptor in rat kidney tissue
Sequence of Vasopressin V2 receptor (Q00788 whole entry): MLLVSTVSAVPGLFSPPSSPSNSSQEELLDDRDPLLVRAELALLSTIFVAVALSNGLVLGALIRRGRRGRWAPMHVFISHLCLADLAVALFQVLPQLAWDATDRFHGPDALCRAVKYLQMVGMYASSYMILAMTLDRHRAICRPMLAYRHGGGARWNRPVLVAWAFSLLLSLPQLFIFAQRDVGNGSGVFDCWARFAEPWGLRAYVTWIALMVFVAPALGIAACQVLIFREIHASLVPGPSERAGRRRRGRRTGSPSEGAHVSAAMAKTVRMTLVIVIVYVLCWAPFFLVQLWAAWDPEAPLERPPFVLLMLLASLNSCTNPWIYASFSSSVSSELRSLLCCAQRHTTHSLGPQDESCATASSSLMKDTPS
How it was run: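 [3H]AVP (80–90 Ci/mmol) at 2 nM competed on crude membranes from male rat kidney medulla (V2 sites). Equilibrium 30 min at 30 °C in 100 mM Tris-HCl, 5 mM MgCl2, 0.1% BSA, 50 μM PMSF, 50 μg/mL bacitracin, pH 8.0. Nonspecific binding with 10 μM unlabeled AVP. Glass-fiber filtration. IC50 by linear regression of % inhibition vs log concentration, seven concentrations.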

SMILES | IC50 [1] [nM] | IC50 [2] [nM] | IC50 [3] [µM]
CC1(C)[C@@H]2CC[C@@]1(CS(=O)(=O)N1CCC3(C=Cc4ccccc43)CC1)[C@@](O)(CN1C(=O)CCC1=O)C2 | 110 | 3000 | > 3
CC1(C)[C@@H]2CC[C@@]1(CS(=O)(=O)N1CCC3(C=Cc4ccccc43)CC1)[C@@](O)(CNC(=O)Cc1c[nH]cn1)C2 | 45 | > 300 | > 3
CC1(C)[C@@H]2CC[C@@]1(CS(=O)(=O)N1CCC3(CCc4ccccc43)CC1)[C@H](NC(=O)Cc1c[nH]cn1)C2 | 830 | 5100 | 13
CCCS(=O)(=O)N[C@H]1C[C@H]2CC[C@]1(CS(=O)(=O)N1CCC3(CCc4ccccc43)CC1)C2(C)C | 310 | > 1000 | 10
CC1(C)[C@@H]2CC[C@@]1(CS(=O)(=O)N1CCC3(CCc4ccccc43)CC1)[C@@H](N1C(=O)NC(Cc3cccnc3)C1=O)C2 (stereo not given in full) | 36 | > 300 | > 0.3
CC1(C)[C@@H]2CC[C@@]1(CS(=O)(=O)N1CCC3(CCc4ccccc43)CC1)[C@@H](NC(=O)Cc1csc(N)n1)C2 | 170 | > 3000 | > 3
CC1(C)[C@@H]2CC[C@@]1(CS(=O)(=O)N1CCC3(CCc4ccccc43)CC1)[C@@H](N1C(=O)NC(CCS(C)(=O)=O)C1=O)C2 (stereo not given in full) | 2.6 | 110 | 0.66
CC1(C)[C@@H]2CC[C@@]1(CS(=O)(=O)N1CCC3(C=Cc4ccccc43)CC1)C1(CNC(=O)O1)C2 (stereo not given in full) | > 1000 | > 10000 | > 10
CC1(C)[C@@H]2CC[C@@]1(CS(=O)(=O)N1CCC3(CCc4ccccc43)CC1)[C@@H](NC(=O)/C=C/c1c[nH]cn1)C2 | 150 | 5200 | 20
CC1(C)[C@@H]2CC[C@@]1(CS(=O)(=O)N1CCC3(C=Cc4ccccc43)CC1)[C@@](O)(CNC(=O)C(N)CCS(C)(=O)=O)C2 (stereo not given in full) | 110 | 3700 | 9.2
CC1(C)[C@@H]2CC[C@@]1(CS(=O)(=O)N1CCC3(C=Cc4ccccc43)CC1)[C@@](O)(CNC(=O)Cc1cccnc1)C2 | 53 | 890 | 4.5
CC1(C)[C@@H]2CC[C@@]1(CS(=O)(=O)N1CCC3(CCc4ccccc43)CC1)[C@H](NC(=O)Cc1ccccc1)C2 | 1000 | > 1000 | 10
CC1(C)[C@@H]2CC[C@@]1(CS(=O)(=O)N1CCC3(CCc4ccccc43)CC1)[C@@H](NC(=O)C(N)CCCO)C2 (stereo not given in full) | 80 | 1700 | 6.2
Cn1cnc(CC(=O)N[C@H]2C[C@H]3CC[C@]2(CS(=O)(=O)N2CCC4(CCc5ccccc54)CC2)C3(C)C)c1 | 65 | 4500 | 9.4
CC1(C)[C@@H]2CC[C@@]1(CS(=O)(=O)N1CCC3(CCc4ccccc43)CC1)[C@](O)(CNC(=O)C(N)CS(C)(=O)=O)C2 (stereo not given in full) | 40 | 1100 | 3
CC1(C)[C@@H]2CC[C@@]1(CS(=O)(=O)N1CCC3(C=Cc4ccccc43)CC1)[C@](O)(CN)C2 | 10000 | 100000 | 100
CC1(C)[C@@H]2CC[C@@]1(CS(=O)(=O)N1CCC3(C=Cc4ccccc43)CC1)[C@@](O)(CCNC(=O)c1ccccc1)C2 | 220 | 4600 | 23
CC1(C)[C@@H]2CC[C@@]1(CS(=O)(=O)N1CCC3(CCc4ccccc43)CC1)[C@@H](NC(=O)C[C@]13C[C@H]4C[C@H](C[C@H](C4)C1)C3)C2 | 12000 | > 10000 | > 10
CC1(C)[C@@H]2CC[C@@]1(CS(=O)(=O)N1CCC3(CCc4ccccc43)CC1)[C@@H](NC(=O)Cc1[nH]cnc1Br)C2 | 110 | 8100 | 15
CC1(C)[C@@H]2CC[C@@]1(CS(=O)(=O)N1CCC3(C=Cc4ccccc43)CC1)[C@@](O)(CCNC(=O)c1ccncc1)C2 | 79 | > 1000 | > 1

SMILES | IC50 [1] [nM] | IC50 [2] [nM] | IC50 [3] [µM]
CC1(C)[C@@H]2CC[C@@]1(CS(=O)(=O)N1CCC3(C=Cc4ccccc43)CC1)[C@@](O)(CNC(=O)C1CN3CCC1CC3)C2 (stereo not given in full) | 57 | 470 | 6.1
CC1(C)[C@@H]2CC[C@@]1(CS(=O)(=O)N1CCC3(C=Cc4ccccc43)CC1)[C@@](O)(CNC(=O)NC1CCCCC1)C2 | 170 | 950 | 18
CC1(C)[C@H]2CC[C@]1(CS(=O)(=O)N1CCC3(CCc4ccccc43)CC1)[C@@H](NC(=O)Cc1c[nH]cn1)C2 | 10000 | > 3000 | > 3
CC1(C)[C@@H]2CC[C@@]1(CS(=O)(=O)N1CCC3(CCc4ccccc43)CC1)[C@@H](NC(=O)N(CCc1c[nH]cn1)CCS(C)(=O)=O)C2 | 16 | 700 | 1.9
CC1(C)[C@@H]2CC[C@@]1(CS(=O)(=O)N1CCC3(C=Cc4ccccc43)CC1)[C@@](O)(CCNC(=O)c1ccccn1)C2 | 120 | > 1000 | > 1
CC1(C)[C@@H]2CC[C@@]1(CS(=O)(=O)N1CCC3(CCc4ccccc43)CC1)[C@@H](N1C(=O)NC(=O)C1=O)C2 | 180 | 9200 | 16
CC1(C)[C@@H]2CC[C@@]1(CS(=O)(=O)N1CCC3(CCc4ccccc43)CC1)[C@@H](NC(=O)CCC1CCCNC1)C2 (stereo not given in full) | 30 | 710 | 5.2
CC1(C)[C@@H]2CC[C@@]1(CS(=O)(=O)N1CCC3(CCc4ccccc43)CC1)[C@@](O)(CN1CCCC1=O)C2 | 150 | 3000 | > 3
CC1(C)[C@@H]2CC[C@@]1(CS(=O)(=O)N1CCC3(C=Cc4ccccc43)CC1)[C@@](O)(CNC(=O)CC13CC4CC(CC(C4)C1)C3)C2 | 480 | > 3000 | > 3
Cn1cncc1CC(=O)N[C@@H](CCC(N)=O)C(=O)N[C@H]1C[C@H]2CC[C@]1(CS(=O)(=O)N1CCC3(CCc4ccccc43)CC1)C2(C)C | 2.3 | > 300 | > 0.3
CC1(C)[C@@H]2CC[C@@]1(CS(=O)(=O)N1CCC3(CCc4ccccc43)CC1)[C@@H](NC(N)=O)C2 | 460 | > 3000 | > 3
CC1(C)[C@@H]2CC[C@@]1(CS(=O)(=O)N1CCC3(C=Cc4ccccc43)CC1)[C@@](O)(CCNC(=O)c1cccnc1)C2 | 97 | 1900 | 6
CC1(C)[C@@H]2CC[C@@]1(CS(=O)(=O)N1CCC3(C=Cc4ccccc43)CC1)[C@@](O)(CC(=O)O)C2 | 800 | 78000 | 70
CC1(C)[C@@H]2CC[C@@]1(CS(=O)(=O)N1CCC3(C=Cc4ccccc43)CC1)/C(=N\O)C2 | 650 | 10000 | > 10
CC1(C)[C@@H]2CC[C@@]1(CS(=O)(=O)N1CCC3(CCc4ccccc43)CC1)[C@@H](N1C(=O)CC(CC(=O)Nc3nn[nH]n3)C1=O)C2 (stereo not given in full) | 13 | 770 | 2.4
CC(=O)NCC[C@@]1(O)C[C@H]2CC[C@]1(CS(=O)(=O)N1CCC3(C=Cc4ccccc43)CC1)C2(C)C | 150 | 2700 | 30
CC1(C)[C@@H]2CC[C@@]1(CS(=O)(=O)N1CCC3(CCc4ccccc43)CC1)[C@@H](N1C(=O)CCC1=O)C2 | 11 | 910 | 1.7
CC1(C)[C@@H]2CC[C@@]1(CS(=O)(=O)N1CCC3(CCc4ccccc43)CC1)[C@@H](NC(=O)C1CCCCC1)C2 | 650 | 10000 | > 10
CC1(C)[C@@H]2CC[C@@]1(CS(=O)(=O)N1CCC3(CCc4ccccc43)CC1)[C@@H](NC(=O)Cc1ccccc1)C2 | 250 | 2700 | 46
CC1(C)[C@@H]2CC[C@@]1(CS(=O)(=O)N1CCC3(CCc4ccccc43)CC1)[C@@H](N1C(=O)CN(Cc3nn[nH]n3)C1=O)C2 | 49 | 2000 | 4.4
